Test results taken from ChEMBL document CHEMBL4689842, “EUbOPEN Chemogenomics Library wave 1” (2021).

System: Fibroblast
Experiment: Multiplex assay against human fibroblast
Assay type: toxicity, cell-based
In short: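 At seeding, live cells were stained with Hoechst33342, BioTracker Green Microtubule Cytoskeleton Dye, MitoTracker Red and Annexin V Alexa Fluor 680. After compound addition they were imaged on a CQ1 microscope at 37°C and 5% CO2, and CellPathfinder machine-learning gating sorted them into Hoechst high-intensity objects or normal cells, with normal cells further split into healthy, pyknosed or fragmented nuclei and pyknosed cells into mitotic or apoptotic. Tubulin, mitochondrial-mass and membrane-permeability phenotypes are given as per cents of cells with healthy nuclei.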

[1] = 12 h, 1 µM, compound concentration 1 uM, replicate 1
[2] = 12 h, 1 µM, compound concentration 1 uM, replicate 2
[3] = 12 h, 10 µM, compound concentration 10 uM, replicate 1
[4] = 12 h, 10 µM, compound concentration 10 uM, replicate 2
[5] = 24 h, 1 µM, compound concentration 1 uM, replicate 1
[6] = 24 h, 1 µM, compound concentration 1 uM, replicate 2
[7] = 24 h, 10 µM, compound concentration 10 uM, replicate 1
[8] = 24 h, 10 µM, compound concentration 10 uM, replicate 2
[9] = 48 h, 1 µM, compound concentration 1 uM, replicate 1
[10] = 48 h, 1 µM, compound concentration 1 uM, replicate 2
[11] = 48 h, 10 µM, compound concentration 10 uM, replicate 1
[12] = 48 h, 10 µM, compound concentration 10 uM, replicate 2

C=C1/C(=C\C=C2/CCC[C@]3(C)[C@@H]([C@H](C)/C=C/[C@H](C)C(C)C)CC[C@@H]23)C[C@@H](O)C[C@@H]1O [DOXERCALCIFEROL]
Population Apoptotic (%) [1]: 63%
Population Fragmented Nuclei (%) [1]: 23%
Population Healthy Nuclei (%) [1]: 33%
Population Hoechst High Intensity Objects (%) [1]: 10%
Population Membrane Permeable-Phenotype (%) [1]: 10%
Population Mitochondria Different-Phenotype (%) [1]: 0%
Population Mitotic Cells (%) [1]: 36%
Population Normal (%) [1]: 89%
Population Pyknosed Nuclei (%) [1]: 42%
Population Tubulin-Different-Phenotype (%) [1]: 14%
Total Cell Count [1]: 94
Population Apoptotic (%) [2]: 40%
Population Fragmented Nuclei (%) [2]: 1%
Population Healthy Nuclei (%) [2]: 90%
Population Hoechst High Intensity Objects (%) [2]: 1%
Population Membrane Permeable-Phenotype (%) [2]: 5%
Population Mitochondria Different-Phenotype (%) [2]: 14%
Population Mitotic Cells (%) [2]: 60%
Population Normal (%) [2]: 98%
Population Pyknosed Nuclei (%) [2]: 8%
Population Tubulin-Different-Phenotype (%) [2]: 9%
Total Cell Count [2]: 111
Population Apoptotic (%) [3]: 30%
Population Fragmented Nuclei (%) [3]: 72%
Population Healthy Nuclei (%) [3]: 21%
Population Hoechst High Intensity Objects (%) [3]: 11%
Population Membrane Permeable-Phenotype (%) [3]: 4%
Population Mitochondria Different-Phenotype (%) [3]: 15%
Population Mitotic Cells (%) [3]: 69%
Population Normal (%) [3]: 88%
Population Pyknosed Nuclei (%) [3]: 5%
Population Tubulin-Different-Phenotype (%) [3]: 28%
Total Cell Count [3]: 247
Population Apoptotic (%) [4]: 0%
Population Fragmented Nuclei (%) [4]: 27%
Population Healthy Nuclei (%) [4]: 67%
Population Hoechst High Intensity Objects (%) [4]: 6%
Population Membrane Permeable-Phenotype (%) [4]: 2%
Population Mitochondria Different-Phenotype (%) [4]: 21%
Population Mitotic Cells (%) [4]: 100%
Population Normal (%) [4]: 93%
Population Tubulin-Different-Phenotype (%) [4]: 13%
Total Cell Count [4]: 61
Population Apoptotic (%) [5]: 38%
Population Fragmented Nuclei (%) [5]: 18%
Population Healthy Nuclei (%) [5]: 48%
Population Hoechst High Intensity Objects (%) [5]: 10%
Population Membrane Permeable-Phenotype (%) [5]: 22%
Population Mitochondria Different-Phenotype (%) [5]: 2%
Population Mitotic Cells (%) [5]: 61%
Population Normal (%) [5]: 89%
Population Pyknosed Nuclei (%) [5]: 34%
Population Tubulin-Different-Phenotype (%) [5]: 27%
Total Cell Count [5]: 112
Population Apoptotic (%) [6]: 42%
Population Fragmented Nuclei (%) [6]: 5%
Population Healthy Nuclei (%) [6]: 86%
Population Hoechst High Intensity Objects (%) [6]: 4%
Population Membrane Permeable-Phenotype (%) [6]: 4%
Population Mitochondria Different-Phenotype (%) [6]: 7%
Population Mitotic Cells (%) [6]: 57%
Population Normal (%) [6]: 95%
Population Pyknosed Nuclei (%) [6]: 8%
Population Tubulin-Different-Phenotype (%) [6]: 14%
Total Cell Count [6]: 157
Population Apoptotic (%) [7]: 69%
Population Fragmented Nuclei (%) [7]: 55%
Population Healthy Nuclei (%) [7]: 36%
Population Hoechst High Intensity Objects (%) [7]: 9%
Population Membrane Permeable-Phenotype (%) [7]: 12%
Population Mitochondria Different-Phenotype (%) [7]: 6%
Population Mitotic Cells (%) [7]: 30%
Population Normal (%) [7]: 90%
Population Pyknosed Nuclei (%) [7]: 8%
Population Tubulin-Different-Phenotype (%) [7]: 9%
Total Cell Count [7]: 304
Population Apoptotic (%) [8]: 33%
Population Fragmented Nuclei (%) [8]: 25%
Population Healthy Nuclei (%) [8]: 70%
Population Hoechst High Intensity Objects (%) [8]: 3%
Population Membrane Permeable-Phenotype (%) [8]: 1%
Population Mitochondria Different-Phenotype (%) [8]: 16%
Population Mitotic Cells (%) [8]: 66%
Population Normal (%) [8]: 96%
Population Pyknosed Nuclei (%) [8]: 4%
Population Tubulin-Different-Phenotype (%) [8]: 13%
Total Cell Count [8]: 83
Population Apoptotic (%) [9]: 66%
Population Fragmented Nuclei (%) [9]: 22%
Population Healthy Nuclei (%) [9]: 58%
Population Hoechst High Intensity Objects (%) [9]: 18%
Population Membrane Permeable-Phenotype (%) [9]: 21%
Population Mitochondria Different-Phenotype (%) [9]: 3%
Population Mitotic Cells (%) [9]: 33%
Population Normal (%) [9]: 81%
Population Pyknosed Nuclei (%) [9]: 18%
Population Tubulin-Different-Phenotype (%) [9]: 35%
Total Cell Count [9]: 118
Population Apoptotic (%) [10]: 0%
Population Fragmented Nuclei (%) [10]: 27%
Population Healthy Nuclei (%) [10]: 72%
Population Hoechst High Intensity Objects (%) [10]: 42%
Population Membrane Permeable-Phenotype (%) [10]: 17%
Population Mitochondria Different-Phenotype (%) [10]: 2%
Population Mitotic Cells (%) [10]: 0%
Population Normal (%) [10]: 57%
Population Pyknosed Nuclei (%) [10]: 0%
Population Tubulin-Different-Phenotype (%) [10]: 37%
Total Cell Count [10]: 165
Population Apoptotic (%) [11]: 86%
Population Fragmented Nuclei (%) [11]: 33%
Population Healthy Nuclei (%) [11]: 46%
Population Hoechst High Intensity Objects (%) [11]: 12%
Population Membrane Permeable-Phenotype (%) [11]: 23%
Population Mitochondria Different-Phenotype (%) [11]: 0%
Population Mitotic Cells (%) [11]: 13%
Population Normal (%) [11]: 87%
Population Pyknosed Nuclei (%) [11]: 19%
Population Tubulin-Different-Phenotype (%) [11]: 2%
Total Cell Count [11]: 351
Population Apoptotic (%) [12]: 100%
Population Fragmented Nuclei (%) [12]: 39%
Population Healthy Nuclei (%) [12]: 59%
Population Hoechst High Intensity Objects (%) [12]: 14%
Population Mitochondria Different-Phenotype (%) [12]: 1%
Population Mitotic Cells (%) [12]: 0%
Population Normal (%) [12]: 85%
Population Pyknosed Nuclei (%) [12]: 1%
Population Tubulin-Different-Phenotype (%) [12]: 49%
Total Cell Count [12]: 128
